The target in series [1] is spHCN (R332C background, Alexa-488 labelled, called WT) (Strongylocentrotus purpuratus, UniProt O76977, R332C/M375L). Briefly: two-electrode voltage clamp, oocytes. The class given is cell-based. To be noted: 100 μM ZD7288; pore blocker control; Alexa-488-labelled channel.
The target of the next series is T1, human HCN1 (full length) (Homo sapiens, UniProt O60741).
T1 sequence (O60741 1-890): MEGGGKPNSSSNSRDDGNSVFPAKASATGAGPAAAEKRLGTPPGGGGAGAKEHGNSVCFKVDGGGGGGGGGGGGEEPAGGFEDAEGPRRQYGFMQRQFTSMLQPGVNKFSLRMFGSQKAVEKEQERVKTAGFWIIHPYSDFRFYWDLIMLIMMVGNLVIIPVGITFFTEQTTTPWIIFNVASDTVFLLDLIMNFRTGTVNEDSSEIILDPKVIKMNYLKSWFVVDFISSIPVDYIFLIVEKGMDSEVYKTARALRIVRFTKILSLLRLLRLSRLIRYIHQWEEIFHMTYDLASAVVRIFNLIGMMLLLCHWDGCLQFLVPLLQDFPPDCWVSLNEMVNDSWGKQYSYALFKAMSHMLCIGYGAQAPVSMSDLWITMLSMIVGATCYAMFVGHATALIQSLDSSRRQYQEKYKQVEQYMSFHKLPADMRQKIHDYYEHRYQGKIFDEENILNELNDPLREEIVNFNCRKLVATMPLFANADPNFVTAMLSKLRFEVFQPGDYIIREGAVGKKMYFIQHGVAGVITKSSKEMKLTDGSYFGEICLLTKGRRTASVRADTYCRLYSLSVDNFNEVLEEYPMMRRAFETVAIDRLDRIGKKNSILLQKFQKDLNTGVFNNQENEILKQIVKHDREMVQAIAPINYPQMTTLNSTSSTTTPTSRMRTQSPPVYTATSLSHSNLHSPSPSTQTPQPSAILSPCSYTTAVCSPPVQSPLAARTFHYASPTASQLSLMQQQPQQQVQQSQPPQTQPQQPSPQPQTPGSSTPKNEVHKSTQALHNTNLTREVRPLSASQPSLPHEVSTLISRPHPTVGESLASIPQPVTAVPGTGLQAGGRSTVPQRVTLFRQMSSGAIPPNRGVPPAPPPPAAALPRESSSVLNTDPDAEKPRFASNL
Nature of the series: two-electrode voltage clamp, oocytes. In kind it is cell-based. To be noted: 30 μM propofol, 20 min incubation; pH 7.4; allosteric inhibitor. The method in brief:
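Full-length human HCN1 RNA (wild type or mutant), made by in vitro transcription, injected into defolliculated Xenopus laevis oocytes. Oocytes stored at 16°C in 1:2 diluted L-15 medium with 2.5% penicillin-streptomycin and 5 mM HEPES pH 7.5. Two-electrode clamp used 3 M KCl-filled electrodes (0.1–0.5 MΩ current, 1–5 MΩ voltage).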

The series “cryo-EM structure” deals with the molecule itself. Nature of the series: cryo-EM structure.

For the molecule `CCN(c1ccccc1)c1cc(NC)[n+](C)c(C)n1` [ZD7288], the “two-electrode voltage clamp, oocytes” value in series [1] is “currents from spHCN M375L channels are blocked by the HCN-channel blocker ZD7288”.

For `CC(C)c1cccc(C(C)C)c1O` [propofol, 2,6-di-iso-propylphenol], the “ΔV1/2 (mV) / I / Iapo (%)” value on human HCN1 (full length) is −30.9 ± 6.4 mV.

B1: human HCN1EM M305L in lipid nanodiscs (natural protein, UniProt O60741 1-890, looked up)
chain: MEGGGKPNSSSNSRDDGNSVFPAKASATGAGPAAAEKRLGTPPGGGGAGAKEHGNSVCFKVDGGGGGGGGGGGGEEPAGGFEDAEGPRRQYGFMQRQFTSMLQPGVNKFSLRMFGSQKAVEKEQERVKTAGFWIIHPYSDFRFYWDLIMLIMMVGNLVIIPVGITFFTEQTTTPWIIFNVASDTVFLLDLIMNFRTGTVNEDSSEIILDPKVIKMNYLKSWFVVDFISSIPVDYIFLIVEKGMDSEVYKTARALRIVRFTKILSLLRLLRLSRLIRYIHQWEEIFHMTYDLASAVVRIFNLIGMLLLLCHWDGCLQFLVPLLQDFPPDCWVSLNEMVNDSWGKQYSYALFKAMSHMLCIGYGAQAPVSMSDLWITMLSMIVGATCYAMFVGHATALIQSLDSSRRQYQEKYKQVEQYMSFHKLPADMRQKIHDYYEHRYQGKIFDEENILNELNDPLREEIVNFNCRKLVATMPLFANADPNFVTAMLSKLRFEVFQPGDYIIREGAVGKKMYFIQHGVAGVITKSSKEMKLTDGSYFGEICLLTKGRRTASVRADTYCRLYSLSVDNFNEVLEEYPMMRRAFETVAIDRLDRIGKKNSILLQKFQKDLNTGVFNNQENEILKQIVKHDREMVQAALPRESSSVLNTDPDAEKPRFASNL
As to B1, the binding result in “cryo-EM structure” is reported as “binds”.
